{"source": "ChEMBL document CHEMBL4411315", "about": "“Discovery of Novel Dual Histone Deacetylase and Mammalian Target of Rapamycin Target Inhibitors as a Promising Strategy for Cancer Therapy” (J Med Chem, 2019)", "key": {"[1]": {"system": "MM1.S", "test": "Induction of apoptosis in human MM1S cells assessed as early apoptotic cells at 20 nM after 48 hrs by Annexin V-FITC/propidium iodide staining-based flow cytometric analysis (reference value: 0.38%)", "assay_type": "functional"}, "[2]": {"system": "MV4-11", "test": "Induction of apoptosis in human MV4-11 cells assessed as viable cells at 10 nM after 48 hrs by Annexin V-FITC/propidium iodide staining-based flow cytometric analysis (reference value: 84.1%)", "assay_type": "functional", "conditions": "MV4-11, 48 h, read-out: Activity"}, "[3]": {"system": "MV4-11", "test": "Induction of apoptosis in human MV4-11 cells assessed as early apoptotic cells at 80 nM after 48 hrs by Annexin V-FITC/propidium iodide staining-based flow cytometric analysis (reference value: 10.7%)", "assay_type": "functional"}, "[4]": {"test": "Toxicity against NOD/SCID mouse xenografted with human MV4-11 cells assessed as mouse survival at 10 mg/kg, iv administered every 2 days for 6 days", "assay_type": "organism-based", "conditions": "in vivo", "procedure,_shortened": "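MV4-11 cells (10^7 in 100 μL serum-free IMDM) were injected s.c. into the right flank of female NOD/SCID mice aged 5-6 weeks. Groups of 6 were randomised at 100-200 mm3. Dosing was i.v. every 2 days in physiological saline containing 2.5% DMSO and 10% cyclodextrin, pH 9. Tumours were measured by caliper every 2 days. Survivors were counted.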"}, "[5]": {"test": "Toxicity against NOD/SCID mouse xenografted with human MM1S cells assessed as effect on body weight at 10 mg/kg, iv administered every 2 days for 5 days", "assay_type": "organism-based", "conditions": "in vivo", "procedure,_shortened": "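Female NOD/SCID mice, 5-6 weeks old, received 10^7 MM1S cells in 100 μL serum-free RPMI 1640 s.c. into the right flank. At 100-200 mm3 tumours they were randomised, 6 mice per group. Tumours were measured by caliper every 2 days. At the end, tumours were excised and weighed. Survivors are reported per group.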"}, "[6]": {"system": "MM1.S", "test": "Cell cycle arrest in human MM1S cells assessed as accumulation at S phase at 5 nM after 24 hrs by propidium iodide/RNase staining-based FACS analysis (reference value: 24.49%)", "assay_type": "functional"}, "[7]": {"system": "MV4-11", "test": "Induction of apoptosis in human MV4-11 cells assessed as late apoptotic cells at 80 nM after 48 hrs by Annexin V-FITC/propidium iodide staining-based flow cytometric analysis (reference value: 5.03%)", "assay_type": "functional"}, "[8]": {"system": "MV4-11", "test": "Cell cycle arrest in human MV4-11 cells assessed as accumulation at S phase at 1.25 nM after 24 hrs by propidium iodide/RNase staining-based FACS analysis (reference value: 36.42%)", "assay_type": "functional"}, "[9]": {"system": "MM1.S", "test": "Cell cycle arrest in human MM1S cells assessed as accumulation at G0/G1 phase at 10 nM after 24 hrs by propidium iodide/RNase staining-based FACS analysis (reference value: 49.22%)", "assay_type": "functional"}, "[10]": {"system": "MV4-11", "test": "Induction of apoptosis in human MV4-11 cells assessed as late apoptotic cells at 10 nM after 48 hrs by Annexin V-FITC/propidium iodide staining-based flow cytometric analysis (reference value: 5.03%)", "assay_type": "functional"}, "[11]": {"system": "MM1.S", "test": "Antiproliferative activity against human MM1S cells after 72 hrs by MTT assay", "assay_type": "functional, cell-based"}, "[12]": {"system": "MM1.S", "test": "Induction of apoptosis in human MM1S cells assessed as early apoptotic cells at 40 nM after 48 hrs by Annexin V-FITC/propidium iodide staining-based flow cytometric analysis (reference value: 0.38%)", "assay_type": "functional"}, "[13]": {"system": "MV4-11", "test": "Induction of apoptosis in human MV4-11 cells assessed as necrotic cells at 10 nM after 48 hrs by Annexin V-FITC/propidium iodide staining-based flow cytometric analysis (reference value: 0.17%)", "assay_type": "functional"}, "[14]": {"target": "Histone deacetylase 9 (Homo sapiens, UniProt Q9UKV0)", "sequence (Q9UKV0 whole entry)": "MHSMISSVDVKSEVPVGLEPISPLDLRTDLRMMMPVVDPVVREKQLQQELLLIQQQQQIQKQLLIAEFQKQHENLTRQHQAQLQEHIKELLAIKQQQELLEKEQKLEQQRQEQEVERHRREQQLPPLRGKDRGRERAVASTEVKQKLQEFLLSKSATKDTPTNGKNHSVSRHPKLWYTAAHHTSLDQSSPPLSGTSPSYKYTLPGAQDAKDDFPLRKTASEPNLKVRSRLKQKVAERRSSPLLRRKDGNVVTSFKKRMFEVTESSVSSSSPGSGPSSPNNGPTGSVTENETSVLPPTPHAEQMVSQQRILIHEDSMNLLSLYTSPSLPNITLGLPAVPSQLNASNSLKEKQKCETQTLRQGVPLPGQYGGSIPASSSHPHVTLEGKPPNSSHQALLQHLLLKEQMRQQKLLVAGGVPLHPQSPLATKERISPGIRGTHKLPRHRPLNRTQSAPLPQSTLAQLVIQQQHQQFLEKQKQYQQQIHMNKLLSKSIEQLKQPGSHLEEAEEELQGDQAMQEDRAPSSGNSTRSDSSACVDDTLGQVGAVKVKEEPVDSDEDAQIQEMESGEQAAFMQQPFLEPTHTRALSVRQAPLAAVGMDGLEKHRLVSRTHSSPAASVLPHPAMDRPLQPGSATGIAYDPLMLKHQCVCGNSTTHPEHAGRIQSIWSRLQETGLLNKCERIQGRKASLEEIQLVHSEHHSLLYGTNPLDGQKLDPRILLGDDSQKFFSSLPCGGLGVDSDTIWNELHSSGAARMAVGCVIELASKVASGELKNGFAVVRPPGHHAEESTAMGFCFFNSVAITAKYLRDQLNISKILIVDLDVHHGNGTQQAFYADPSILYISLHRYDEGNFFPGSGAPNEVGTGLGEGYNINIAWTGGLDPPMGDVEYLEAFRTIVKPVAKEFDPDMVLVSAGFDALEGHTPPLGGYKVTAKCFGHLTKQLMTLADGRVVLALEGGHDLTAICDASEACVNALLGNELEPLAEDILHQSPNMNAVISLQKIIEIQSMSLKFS", "test": "Inhibition of recombinant full length C-terminal His-tagged human HDAC9 expressed in baculovirus expression system using Ac-peptide-AMC as substrate preincubated for 15 mins followed by substrate addition and measured after 1 hr by fluorescence assay"}, "[15]": {"target": "FKBP12A/mTOR (Homo sapiens) (UniProt P62942+P42345)", "sequence (P62942 2-108 limits assumed, other chains not shown)": "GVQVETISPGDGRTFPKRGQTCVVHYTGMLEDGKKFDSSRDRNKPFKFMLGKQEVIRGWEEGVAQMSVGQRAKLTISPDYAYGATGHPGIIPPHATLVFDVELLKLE", "test": "Inhibition of human recombinant MTOR/FKBP12 expressed in mammalian expression system assessed as residual activity at 1 uM", "procedure,_shortened": "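Radiometric kinase panel (99 kinases) run at 1 μM inhibitor in duplicate with [γ-33P]ATP, kinase-specific buffer and substrate at room temperature. The reaction was started with Mg/ATP and stopped with 0.5% phosphoric acid, then spotted on P30 filtermat, washed and scintillation counted. Results are expressed as % remaining activity versus DMSO control.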"}, "[16]": {"system": "MM1.S", "test": "Induction of apoptosis in human MM1S cells assessed as late apoptotic cells at 80 nM after 48 hrs by Annexin V-FITC/propidium iodide staining-based flow cytometric analysis (reference value: 0.42%)", "assay_type": "functional"}, "[17]": {"system": "MM1.S", "test": "Induction of apoptosis in human MM1S cells assessed as viable cells at 10 nM after 48 hrs by Annexin V-FITC/propidium iodide staining-based flow cytometric analysis (reference value: 98.9%)", "assay_type": "functional", "conditions": "read-out: Activity"}, "[18]": {"system": "MM1.S", "test": "Induction of apoptosis in human MM1S cells assessed as late apoptotic cells at 20 nM after 48 hrs by Annexin V-FITC/propidium iodide staining-based flow cytometric analysis (reference value: 0.42%)", "assay_type": "functional"}, "[19]": {"system": "MM1.S", "test": "Induction of apoptosis in human MM1S cells assessed as necrotic cells at 160 nM after 48 hrs by Annexin V-FITC/propidium iodide staining-based flow cytometric analysis (reference value: 0.32%)", "assay_type": "functional"}, "[20]": {"system": "MM1.S", "test": "Cell cycle arrest in human MM1S cells assessed as accumulation at G2/M phase at 2.5 nM after 24 hrs by propidium iodide/RNase staining-based FACS analysis (reference value: 26.29%)", "assay_type": "functional"}, "[21]": {"system": "MV4-11", "test": "Induction of apoptosis in human MV4-11 cells assessed as early apoptotic cells at 20 nM after 48 hrs by Annexin V-FITC/propidium iodide staining-based flow cytometric analysis (reference value: 10.7%)", "assay_type": "functional"}, "[22]": {"system": "HCT-116", "test": "Antiproliferative activity against human HCT116 cells after 72 hrs by MTT assay", "assay_type": "functional, cell-based", "conditions": "HCT-116, 72 h"}, "[23]": {"system": "MM1.S", "test": "Induction of apoptosis in human MM1S cells assessed as late apoptotic cells at 320 nM after 48 hrs by Annexin V-FITC/propidium iodide staining-based flow cytometric analysis (reference value: 0.42%)", "assay_type": "functional"}, "[24]": {"system": "MM1.S", "test": "Cell cycle arrest in human MM1S cells assessed as accumulation at G2/M phase at 1.25 nM after 24 hrs by propidium iodide/RNase staining-based FACS analysis (reference value: 26.29%)", "assay_type": "functional"}, "[25]": {"system": "MV4-11", "test": "Induction of apoptosis in human MV4-11 cells assessed as necrotic cells at 20 nM after 48 hrs by Annexin V-FITC/propidium iodide staining-based flow cytometric analysis (reference value: 0.17%)", "assay_type": "functional"}, "[26]": {"system": "MV4-11", "test": "Cell cycle arrest in human MV4-11 cells assessed as accumulation at G0/G1 phase at 2.5 nM after 24 hrs by propidium iodide/RNase staining-based FACS analysis (reference value: 44.79%)", "assay_type": "functional"}, "[27]": {"system": "MM1.S", "test": "Induction of apoptosis in human MM1S cells assessed as early apoptotic cells at 10 nM after 48 hrs by Annexin V-FITC/propidium iodide staining-based flow cytometric analysis (reference value: 0.38%)", "assay_type": "functional"}}, "note": "The source made the active and inactive calls. The calls are words filed in the database; no cut-off is given here."}
{"smiles": "C[C@@H]1CN(C(=O)Nc2ccc(-c3nc(N4CCOCC4)c4cnn(CCCCCCC(=O)NO)c4n3)cc2)CCO1", "values": [{"measurement": "Activity", "setting": "[1]", "value": 1.61, "unit": "%"}, {"measurement": "viability at 0.01 µM", "setting": "[2]", "value": 75.2, "unit": "%"}, {"measurement": "Activity", "setting": "[3]", "value": 37.6, "unit": "%"}, {"measurement": "Activity", "setting": "[4]", "value": "Non-Toxic"}, {"measurement": "Activity", "setting": "[5]", "value": "Non-Toxic"}, {"measurement": "Activity", "setting": "[6]", "value": 17.65, "unit": "%"}, {"measurement": "Activity", "setting": "[7]", "value": 56.5, "unit": "%"}, {"measurement": "Activity", "setting": "[8]", "value": 34.16, "unit": "%"}, {"measurement": "Activity", "setting": "[9]", "value": 66.96, "unit": "%"}, {"measurement": "Activity", "setting": "[10]", "value": 9.91, "unit": "%"}, {"measurement": "IC50", "setting": "[11]", "value": 7.3, "unit": "nM"}, {"measurement": "Activity", "setting": "[12]", "value": 4.81, "unit": "%"}, {"measurement": "Activity", "setting": "[13]", "value": 0.14, "unit": "%"}, {"measurement": "IC50", "setting": "[14]", "value": "> 1000", "unit": "nM"}, {"measurement": "inhibition", "setting": "[15]", "value": "Active"}, {"measurement": "Activity", "setting": "[16]", "value": 40.5, "unit": "%"}, {"measurement": "viability at 0.01 µM", "setting": "[17]", "value": 95.1, "unit": "%"}, {"measurement": "Activity", "setting": "[18]", "value": 4.78, "unit": "%"}, {"measurement": "Activity", "setting": "[19]", "value": 3.39, "unit": "%"}, {"measurement": "Activity", "setting": "[20]", "value": 25.8, "unit": "%"}, {"measurement": "Activity", "setting": "[21]", "value": 38.2, "unit": "%"}, {"measurement": "IC50", "setting": "[22]", "value": 17.2, "unit": "nM"}, {"measurement": "Activity", "setting": "[23]", "value": 62, "unit": "%"}, {"measurement": "Activity", "setting": "[24]", "value": 24.1, "unit": "%"}, {"measurement": "Activity", "setting": "[25]", "value": 2.84, "unit": "%"}, {"measurement": "Activity", "setting": "[26]", "value": 48.03, "unit": "%"}, {"measurement": "Activity", "setting": "[27]", "value": 3.09, "unit": "%"}]}
